Source: ChEMBL document CHEMBL1140626, “Quantitative structure-activity relationship of peptides binding to the class II major histocompatibility complex molecule Aq associated with autoimmune arthritis” (J Med Chem, 2007)

Tests used:
Format in all cases: cell-based
[1] = Displacement of biotinylated CLIP peptide from H-2Aq expressed in M12Q 14-7 cells at 250 uM
Outline: (§1)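 Competition binding on M12Q 14-7 cells transfected with H-2Aq. Test peptide (seven levels, 750 to 1 µM) co-incubated 2.5 h at 37 °C with biotinylated CLIP at 5 µM. After washing, cells were stained with streptavidin-PE and read by flow cytometry. % inhibition was taken from gated mean fluorescence against the no-inhibitor control, after subtracting the no-CLIP background. Duplicates, repeated once; duplicate averages were used.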

[2] = Displacement of biotinylated CLIP peptide from H-2Aq expressed in M12Q 14-7 cells at 83 uM; outline: as §1
[3] = Displacement of biotinylated CLIP peptide from H-2Aq expressed in M12Q 14-7 cells at 28 uM; outline: as §1

Substance: Ac-IAAFKADSK-NH2
- inhibition [1]: 53%
- inhibition [2]: 36%
- inhibition [3]: 31%

Substance: Ac-IAMFKMRSK-NH2
- inhibition [1]: 78%
- inhibition [2]: 63%
- inhibition [3]: 40%

Substance: Ac-IAMFKSVNK-NH2
- inhibition [1]: 50%
- inhibition [2]: 32%
- inhibition [3]: 19%

Substance: Ac-IATFKTYYK-NH2
- inhibition [1]: 70%
- inhibition [2]: 58%
- inhibition [3]: 38%

Substance: Ac-IAVFKMVRK-NH2
- inhibition [1]: 70%
- inhibition [2]: 59%
- inhibition [3]: 42%

Substance: Ac-IMMFKMSDK-NH2
- inhibition [1]: 30%
- inhibition [2]: 17%
- inhibition [3]: 4%

Substance: Ac-IMMFKTDVK-NH2
- inhibition [1]: 16%
- inhibition [2]: 24%
- inhibition [3]: 10%

Substance: Ac-IMMFKVRRK-NH2
- inhibition [1]: 74%
- inhibition [2]: 52%
- inhibition [3]: 36%

Substance: Ac-IMSFKTRDK-NH2
- inhibition [1]: 54%
- inhibition [2]: 27%
- inhibition [3]: 15%

Substance: Ac-IMTFKAVYK-NH2
- inhibition [1]: 72%
- inhibition [2]: 59%
- inhibition [3]: 47%

Substance: Ac-IMTFKMYVK-NH2
- inhibition [1]: 48%
- inhibition [2]: 40%
- inhibition [3]: 13%

Substance: Ac-ISAFKTNRK-NH2
- inhibition [1]: 84%
- inhibition [2]: 61%
- inhibition [3]: 42%

Substance: Ac-ISTFKARVK-NH2
- inhibition [1]: 74%
- inhibition [2]: 58%
- inhibition [3]: 39%

Substance: Ac-ITMFKMDRK-NH2
- inhibition [1]: 62%
- inhibition [2]: 46%
- inhibition [3]: 26%

Substance: Ac-ITMFKVVYK-NH2
- inhibition [1]: 59%
- inhibition [2]: 50%
- inhibition [3]: 35%

Substance: Ac-ITSFKMRYK-NH2
- inhibition [1]: 80%
- inhibition [2]: 69%
- inhibition [3]: 50%

Substance: Ac-ITTFKSSSK-NH2
- inhibition [1]: 20%
- inhibition [2]: 6%
- inhibition [3]: 6%

Substance: Ac-IVAFKTVVK-NH2
- inhibition [1]: 41%
- inhibition [2]: 27%
- inhibition [3]: 22%

Substance: Ac-IVSFKAYRK-NH2
- inhibition [1]: 51%
- inhibition [2]: 61%
- inhibition [3]: 49%
